Test results published in ChEMBL document CHEMBL4004865, “Synthesis, SAR and molecular docking study of novel non-β-lactam inhibitors of TEM type β-lactamase” (Bioorg Med Chem Lett, 2017).

Tests used:
Escherichia coli [1] = experiment: Inhibition of Escherichia coli beta-lactamase TEM-171 assessed as initial hydrolysis rate of substrate CENTA at 100 uM by UV spectrophotometric method (reference value: 0.74 +/- 0.11 uM/s)
Procedure, shortened: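 TEM-171 β-lactamase at 10 nM. Substrate and each inhibitor were tested at one fixed concentration. The initial rate V0 of substrate hydrolysis was recorded. The relative activity decrease (%) was calculated from V0 with inhibitor versus V0 of the enzyme-only control.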

Escherichia coli [2] = experiment: Inhibition of Escherichia coli beta-lactamase TEM-171 using CENTA as substrate at 100 uM by UV spectrophotometric method relative to control
Procedure, shortened: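 Substrate and each inhibitor were tested at one fixed concentration. The initial rate V0 of substrate hydrolysis was recorded. The relative activity decrease (%) was calculated from V0 with inhibitor versus V0 of the enzyme-only control.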

Row | V0 (Escherichia coli [1]) [µM/s] | inhibition (Escherichia coli [2]) [%] | Structure (SMILES)
1 | 0.59 | 20.3 | O=C(O)c1ccc(NC(=S)Nc2ccc(Oc3ccccc3)cc2)cc1
2 | 0.53 | 28 | O=C(O)CCC(=O)Nc1ccc(Oc2ccc(Br)cc2)cc1
3 | 0.73 | 1.4 | O=C(O)CCC(=O)Nc1ccc(Oc2ccccc2)cc1
4 | 0.37 | 50 | O=C(O)c1ccc(NC(=S)Nc2ccc(Oc3ccc(Cl)cc3Cl)cc2)cc1
5 | 0.73 | 1.4 | O=C(O)CCCC(=O)Nc1ccc(Oc2ccccc2)cc1
6 | 0.73 | 1.4 | O=C(O)CCCC(=O)Nc1ccc(Oc2ccc(Cl)cc2)cc1
7 | 0.7 | 5.4 | O=C(O)CCC(=O)Nc1ccc(Oc2ccc(Cl)cc2)cc1
8 | 0.51 | 31 | O=C(O)CCCC(=O)Nc1ccc(Oc2ccc(Cl)cc2Cl)cc1
9 | 0.51 | 31 | O=C(O)C(=O)Nc1ccc(Oc2ccc(Cl)cc2Cl)cc1
10 | 0.46 | 38 | O=C(O)CCC(=O)Nc1ccc(Oc2ccc(Cl)cc2Cl)cc1
11 | 0.53 | 28.4 | O=C(O)c1ccc(NC(=S)Nc2ccc(Oc3ccc(Cl)cc3)cc2)cc1
12 | 0.53 |  | O=C(O)CCCC(=O)Nc1ccc(Oc2ccc(Br)cc2)cc1
